# Key:
# Rattus norvegicus [1] = test: Reduction of body weight in rat at 1 mg/kg, po after 13 days relative to control; format: functional; parameters: scale not given: the % may be the effect or the level left
# Procedure, shortened: (§1)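 Chronic study in diet-induced obese rats with daily oral dosing at 1 mg/kg (for some compounds 0.1 and 0.3 mg/kg as well). Body weight change and cumulative food intake suppression were measured relative to vehicle. The 14-day study ended 18 h after the day-14 dose; one study ended on day 13.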
# Rattus norvegicus [2] = test: Suppression of cumulative food intake in rat at 1 mg/kg, po after 13 days relative to control; format: functional; procedure, shortened: as §1
# Rattus norvegicus [3] = test: Reduction of body weight in DIO rat assessed as weight change at 1 mg/kg, po daily measured 18 hrs post dose on day 13; format: functional; parameters: scale not given: the % may be the effect or the level left; procedure, shortened: as §1
# Rattus norvegicus [4] = test: Reduction of body weight in DIO rat assessed as weight change at 0.3 mg/kg, po after 18 hrs; format: functional
# Procedure, shortened: (§2)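 Acute study in diet-induced obese rats. A single oral dose was given and rats were monitored for 18 h. Food intake suppression and body weight change were measured relative to vehicle-treated controls.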
# Rattus norvegicus [5] = test: Reduction of body weight in DIO rat assessed as weight change at 0.1 mg/kg, po after 18 hrs; format: functional; procedure, shortened: as §2
# Cannabinoid receptor 1 = Cannabinoid receptor 1 (Homo sapiens, UniProt P21554); test: Inhibition of human CB1 receptor
# Cannabinoid receptor 2 = Cannabinoid receptor 2 (Homo sapiens, UniProt P34972); test: Inhibition of human CB2 receptor
# Rattus norvegicus [6] = test: Suppression of food intake in DIO rat at 0.1 mg/kg, po relative to control; format: functional; procedure, shortened: as §2
# Rattus norvegicus [7] = test: Suppression of food intake in DIO rat at 0.3 mg/kg, po relative to control; format: functional; procedure, shortened: as §2
# [8] = Bioavailability in rat; format: ADME, organism-based; conditions: in vivo
# [9] = Half life in rat; format: ADME, organism-based; conditions: in vivo
# [10] = Plasma clearance in rat; format: ADME, organism-based
# [11] = Ratio of drug level in brain to plasma in rat at 1 mg/kg, iv after 4 hrs; format: ADME, organism-based; parameters: dose 1 mg/kg, route intravenous
# [12] = Drug level in rat brain at 1 mg/kg, iv after 4 hrs; format: ADME, organism-based; parameters: dose 1 mg/kg, route intravenous; conditions: read-out: Drug uptake
# [13] = Drug level in rat plasma at 1 mg/kg, iv after 4 hrs; format: ADME, organism-based; parameters: dose 1 mg/kg, route intravenous; conditions: read-out: Drug uptake
# [14] = Bioavailability in dog; format: ADME, organism-based, Canis lupus familiaris; conditions: in vivo
# Procedure, shortened: (§3)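 PK in dog and rhesus macaque. Bioavailability, plasma clearance (mL/min/kg) and terminal half-life derived from plasma drug levels.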
# [15] = Half life in dog; format: ADME, organism-based, Canis lupus familiaris; conditions: in vivo; procedure, shortened: as §3
# [16] = Plasma clearance in dog; format: ADME, organism-based, Canis lupus familiaris; procedure, shortened: as §3
# [17] = Bioavailability in rhesus monkey; format: ADME, organism-based, Macaca mulatta; conditions: in vivo; procedure, shortened: as §3
# [18] = Half life in rhesus monkey; format: ADME, organism-based, Macaca mulatta; conditions: in vivo; procedure, shortened: as §3
# [19] = Plasma clearance in rhesus monkey; format: ADME, organism-based, Macaca mulatta; procedure, shortened: as §3
# Chain of Cannabinoid receptor 1 (P21554 whole entry): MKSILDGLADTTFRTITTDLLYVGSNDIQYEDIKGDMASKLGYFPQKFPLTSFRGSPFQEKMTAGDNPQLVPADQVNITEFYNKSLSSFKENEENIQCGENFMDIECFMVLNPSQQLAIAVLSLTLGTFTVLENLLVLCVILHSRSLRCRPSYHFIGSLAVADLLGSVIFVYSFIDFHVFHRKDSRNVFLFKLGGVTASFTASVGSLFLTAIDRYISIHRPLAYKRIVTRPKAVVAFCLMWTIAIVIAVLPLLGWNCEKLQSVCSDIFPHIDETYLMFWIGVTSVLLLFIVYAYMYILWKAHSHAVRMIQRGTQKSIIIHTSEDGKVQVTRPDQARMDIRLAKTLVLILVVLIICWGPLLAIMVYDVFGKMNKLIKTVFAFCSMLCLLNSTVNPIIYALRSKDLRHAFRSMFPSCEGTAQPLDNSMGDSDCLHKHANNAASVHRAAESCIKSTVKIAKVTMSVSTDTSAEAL
# Chain of Cannabinoid receptor 2 (P34972 whole entry): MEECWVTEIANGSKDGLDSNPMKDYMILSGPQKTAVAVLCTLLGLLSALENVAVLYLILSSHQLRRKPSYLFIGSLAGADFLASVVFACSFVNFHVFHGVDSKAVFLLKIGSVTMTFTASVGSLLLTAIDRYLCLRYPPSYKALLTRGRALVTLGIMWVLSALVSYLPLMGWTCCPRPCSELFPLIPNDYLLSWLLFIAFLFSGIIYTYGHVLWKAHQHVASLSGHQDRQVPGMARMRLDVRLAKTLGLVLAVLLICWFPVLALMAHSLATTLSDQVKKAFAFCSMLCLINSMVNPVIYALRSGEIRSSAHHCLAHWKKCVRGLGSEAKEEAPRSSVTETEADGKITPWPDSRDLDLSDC
smiles,measurement,setting,value
C[C@H](NC(=O)C(C)(C)Oc1ccc(C(F)(F)F)cn1)[C@@H](Cc1ccc(Cl)cc1)c1cccc(C#N)c1 [TARANABANT],Activity,Rattus norvegicus [1],6%
same,Activity,Rattus norvegicus [2],21%
same,Activity,Rattus norvegicus [3],6%
CC(=O)Nc1c(C(=O)C(C)(C)O)oc2nc(-c3ccccc3Cl)c(-c3ccc(Cl)cc3)cc12,Activity,Rattus norvegicus [4],-1 g
same,Activity,Rattus norvegicus [5],-1 g
same,IC50,Cannabinoid receptor 1,5.4 nM
same,IC50,Cannabinoid receptor 2,5400 nM
same,Activity,Rattus norvegicus [6],28%
same,Activity,Rattus norvegicus [7],41%
same,bioavailability,[8],61%
same,half-life,[9],4.8 h
same,clearance,[10],16 mL/min/kg
same,Kp at 4 h,[11],0.77
same,concentration at 4 h,[12],56 nM
same,concentration at 4 h,[13],72 nM
same,bioavailability,[14],87%
same,half-life,[15],26 h
same,clearance,[16],5 mL/min/kg
same,bioavailability,[17],100%
same,half-life,[18],45 h
same,clearance,[19],2.8 mL/min/kg

# Reference: ChEMBL document CHEMBL1156265, “Furo[2,3-b]pyridine-based cannabinoid-1 receptor inverse agonists: synthesis and biological evaluation. Part 1” (Bioorg Med Chem Lett, 2010)
